Laboratory results: ChEMBL document CHEMBL4251683, “Improved Dose-Response Relationship of (+)-Discodermolide-Taxol Hybrid Congeners” (2018)
The source made the active and inactive calls. No cut-off for these calls is given here.

Legend:
Hs-578T [1] = experiment: Induction of senescence in human Hs578T cells assessed as increase in cell population with high side scatter at 100 nM after 10 days by DAPI staining based flow cytometry; assay type: functional
In short: (§1)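 HS578T treated with 100 nM doxorubicin for 10 days, then stained with DAPI for live-cell flow cytometry. Forward scatter (volume) and side scatter (granularity) recorded. Dead cells were DAPI+; senescent cells were high FSC and SSC with low DAPI uptake; mitotic catastrophe was FSC increase only.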

Hs-578T [2] = experiment: Induction of senescence in human Hs578T cells assessed as increase in cell population with high forward scatter at 100 nM after 10 days by DAPI staining based flow cytometry; assay type: functional; in short: as §1
Hs-578T [3] = experiment: Induction of mitotic catastrophe in human Hs578T cells assessed as increase in cell population with high forward scatter at 100 nM after 10 days by DAPI staining based flow cytometry; assay type: functional; in short: as §1
Hs-578T [4] = experiment: Induction of senescence in human Hs578T cells assessed as increase in dead cells at 100 nM after 10 days by DAPI staining based flow cytometry; assay type: functional, cell-based; in short: as §1
Hs-578T [5] = experiment: Induction of senescence in human Hs578T cells assessed as increase in IL-6 mRNA expression level at 100 nM after 10 days by qRT-PCR analysis; assay type: functional, cell-based
In short: (§2)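 HS578T exposed to 100 nM doxorubicin for 10 days, then sorted for SSC+ DAPI− cells. Sorted and unsorted populations assayed by qRT-PCR for SASP transcripts. Expression was normalised to cyclophilin B, and groups compared by unpaired t test.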

Hs-578T [6] = experiment: Induction of senescence in human Hs578T cells assessed as increase in IL-8 mRNA expression level at 100 nM after 10 days by qRT-PCR analysis; assay type: functional, cell-based; in short: as §2
Hs-578T [7] = experiment: Induction of senescence in human Hs578T cells assessed as increase in CXCL1 mRNA expression level at 100 nM after 10 days by qRT-PCR analysis; assay type: functional, cell-based; in short: as §2
Bos taurus = organism: Bos taurus; experiment: Induction of bovine brain tubulin alpha polymerization assessed as alpha tubulin expression by measuring pellet/supernatant and pellet fraction level at 3 uM after 1 hr by immunoblot method (reference value: 10.4%)
In short: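 Purified bovine brain tubulin incubated 30 min at 37 °C with 3 μM compound in MEM–glycerol buffer, 2 mM GTP, pH 6.9. Spun at 120000g, 37 °C, 1 h. Supernatant and SDS-solubilized pellet run on SDS-PAGE, α-tubulin quantified by Western blot, % polymerized calculated as P/(S + P).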

HCC1143 = experiment: Antiproliferative activity against human HCC1143 cells after 3 to 7 days by SRB assay; assay type: functional, cell-based
In short: (§3)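 Sulforhodamine B total-protein read-out on adherent cells maintained in RPMI with 10% FBS. Seeding was 900–4000 cells per well depending on line, with 24 h allowed for attachment. Six replicate wells per concentration, exposure for three cell doublings (3 to 7 days); DMSO final below 0.01%. Logistic sigmoidal fit by nonlinear least squares gave EC50, EMax and AUC; experiments repeated at least three times.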

MDA-MB-468 [8] = experiment: Antiproliferative activity against human MDA-MB-468 cells after 3 to 7 days by SRB assay; assay type: functional, cell-based; in short: as §3
Hs-578T [9] = experiment: Antiproliferative activity against human Hs578T cells after 3 to 7 days by SRB assay; assay type: functional, cell-based; in short: as §3
BT-549 [10] = experiment: Antiproliferative activity against human BT549 cells after 3 to 7 days by SRB assay; assay type: functional, cell-based; in short: as §3
MDA-MB-157 = experiment: Antiproliferative activity against human MDA-MB-157 cells after 3 to 7 days by SRB assay; assay type: functional, cell-based; in short: as §3
BT-20 = experiment: Antiproliferative activity against human BT20 cells after 3 to 7 days by SRB assay; assay type: functional, cell-based; in short: as §3
A549 = experiment: Antiproliferative activity against human A549 cells after 3 to 7 days by SRB assay; assay type: functional, cell-based; in short: as §3
MCF7 = experiment: Antiproliferative activity against human MCF7 cells after 3 to 7 days by SRB assay; assay type: functional, cell-based; in short: as §3
HEY [11] = experiment: Antiproliferative activity against human HEY cells after 3 to 7 days by SRB assay; assay type: functional, cell-based; in short: as §3
HEY [12] = experiment: Induction of senescence in human HEY cells assessed as increase in PAI1 mRNA expression level at EC80 concentration after 6 days by qRT-PCR analysis; assay type: functional, cell-based
In short: (§4)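 Cells treated 6 days at EC80 doses (derived from dose-response data) and analysed for SASP transcripts by qRT-PCR. Expression was normalised to cyclophilin B and expressed relative to vehicle-treated asynchronous cells. Bars are mean ± SEM (n = 2).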

HEY [13] = experiment: Induction of senescence in human HEY cells at EC80 concentration after 3 to 6 days by DAPI staining based flow cytometry; assay type: functional
In short: (§5)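 Compounds given at approximately EC80 (taken from the cell's own dose-response data) for 3 to 6 days depending on line. Floating and trypsinized adherent cells were pooled, washed 3–5 times in warm PBS, and stained with DAPI (1/10,000) in PBS with 4% FBS on ice. Flow cytometry counted 10 000 cells per gate: dead = DAPI+, senescent = SSC+ DAPI−. Duplicate experiments, mean ± SEM.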

Hs-578T [14] = experiment: Induction of senescence in human Hs578T cells at EC80 concentration after 3 to 6 days by DAPI staining based flow cytometry; assay type: functional; in short: as §5
Hs-578T [15] = experiment: Induction of cell death in human Hs578T cells at EC80 concentration after 3 to 6 days by DAPI staining based flow cytometry; assay type: functional; in short: as §5
BT-549 [16] = experiment: Induction of cell death in human BT549 cells at EC80 concentration after 3 to 6 days by DAPI staining based flow cytometry; assay type: functional; in short: as §5
MDA-MB-468 [17] = experiment: Induction of cell death in human MDA-MB-468 cells at EC80 concentration after 3 to 6 days by DAPI staining based flow cytometry; assay type: functional; in short: as §5
BT-549 [18] = experiment: Induction of senescence in human BT549 cells at EC80 concentration after 3 to 6 days by DAPI staining based flow cytometry; assay type: functional; in short: as §5
MDA-MB-468 [19] = experiment: Induction of senescence in human MDA-MB-468 cells at EC80 concentration after 3 to 6 days by DAPI staining based flow cytometry; assay type: functional; in short: as §5
HEY [20] = experiment: Induction of senescence in human HEY cells assessed as increase in IL-8 mRNA expression level at EC80 concentration after 6 days by qRT-PCR analysis; assay type: functional, cell-based; in short: as §4
HEY [21] = experiment: Induction of senescence in human HEY cells assessed as increase in CXCL1 mRNA expression level at EC80 concentration after 6 days by qRT-PCR analysis; assay type: functional, cell-based; in short: as §4
MDA-MB-468 [22] = experiment: Induction of senescence in human MDA-MB-468 cells assessed as increase in IL-8 mRNA expression level at EC80 concentration after 6 days by qRT-PCR analysis; assay type: functional, cell-based; in short: as §4
MDA-MB-468 [23] = experiment: Induction of senescence in human MDA-MB-468 cells assessed as increase in CXCL1 mRNA expression level at EC80 concentration after 6 days by qRT-PCR analysis; assay type: functional, cell-based; in short: as §4
MDA-MB-468 [24] = experiment: Induction of senescence in human MDA-MB-468 cells assessed as increase in PAI1 mRNA expression level at EC80 concentration after 6 days by qRT-PCR analysis; assay type: functional, cell-based; in short: as §4

SMILES	Activity (Bos taurus)	Activity (HCC1143)	Activity (MDA-MB-468 [8])	Activity (Hs-578T [9])	Activity (BT-549 [10])	Activity (MDA-MB-157)	Activity (BT-20)	Activity (A549)	Activity (MCF7)	Activity (HEY [11])	Activity (HEY [12])	Activity (HEY [13])	Activity (Hs-578T [14])	Activity (Hs-578T [15])	Activity (BT-549 [16])	Activity (MDA-MB-468 [17])	Activity (BT-549 [18])	Activity (MDA-MB-468 [19])	Activity (HEY [20])	Activity (HEY [21])	further results
COc1cccc2c1C(=O)c1c(O)c3c(c(O)c1C2=O)C[C@@](O)(C(=O)CO)C[C@@H]3O[C@H]1C[C@H](N)[C@H](O)[C@H](C)O1																					Activity (Hs-578T [1]): Active; Activity (Hs-578T [2]): Active; Activity (Hs-578T [3]): Active; Activity (Hs-578T [4]): Active; Activity (Hs-578T [5]): Active; Activity (Hs-578T [6]): Active; Activity (Hs-578T [7]): Active
C=C/C=C\[C@H](C)[C@H](OC(=O)NCCCNC(=O)c1cccc(N=[N+]=[N-])c1)[C@@H](C)[C@H](O)[C@@H](C)C/C(C)=C\[C@H](C)[C@@H](O)[C@@H](C)/C=C\[C@@H](O)C[C@@H]1OC(=O)[C@H](C)[C@@H](O)[C@H]1C	60%	Active	Active	Active	Active	Active	Active	Active	Active	Active	Active	10 - 15%	15 - 18%	inactive	Active	Active	<10%	<10%	Active	Active	Activity (MDA-MB-468 [22]): Active; Activity (MDA-MB-468 [23]): Active; Activity (MDA-MB-468 [24]): Active
C=C/C=C\[C@H](C)[C@H](OC(=O)NCCCCNC(=O)c1ccc(N=[N+]=[N-])cc1)[C@@H](C)[C@H](O)[C@@H](C)C/C(C)=C\[C@H](C)[C@@H](O)[C@@H](C)/C=C\[C@@H](O)C[C@@H]1OC(=O)[C@H](C)[C@@H](O)[C@H]1C	52.2%										Active	10 - 15%	15 - 18%	inactive	Active	Active	<10%	<10%	Active	Active	
C=C/C=C\[C@H](C)[C@H](OC(N)=O)[C@@H](C)[C@H](O)[C@@H](C)C/C(C)=C\[C@H](C)[C@@H](O)[C@@H](C)/C=C\[C@@H](O)C[C@@H]1OC(=O)[C@H](C)[C@@H](O)[C@H]1C [DISERMOLIDE]	59.3%	Active	Active	Active	Active	Active	Active	Active	Active	Active		10 - 15%	15 - 18%	inactive							Activity (MDA-MB-468 [22]): Active; Activity (MDA-MB-468 [23]): Active; Activity (MDA-MB-468 [24]): Active
C=C/C=C\[C@H](C)[C@H](OC(=O)NCCNC(=O)c1ccc(N=[N+]=[N-])cc1)[C@@H](C)[C@H](O)[C@@H](C)C/C(C)=C\[C@H](C)[C@@H](O)[C@@H](C)/C=C\[C@@H](O)C[C@@H]1OC(=O)[C@H](C)[C@@H](O)[C@H]1C	54.6%										Active	10 - 15%	15 - 18%	inactive	Active	Active	<10%	<10%	Active	Active	
C=C/C=C\[C@H](C)[C@H](OC(=O)NCCCNC(=O)c1ccc(N=[N+]=[N-])cc1)[C@@H](C)[C@H](O)[C@@H](C)C/C(C)=C\[C@H](C)[C@@H](O)[C@@H](C)/C=C\[C@@H](O)C[C@@H]1OC(=O)[C@H](C)[C@@H](O)[C@H]1C	64.2%	Active	Active	Active	Active	Active	Active	Active	Active	Active	Active	10 - 15%	15 - 18%	inactive	Active	Active	<10%	<10%	Active	Active	Activity (MDA-MB-468 [22]): Active; Activity (MDA-MB-468 [23]): Active; Activity (MDA-MB-468 [24]): Active
C=C/C=C\[C@H](C)[C@H](OC(=O)NCCCNC(=O)c1ccc(C2(C(F)(F)F)N=N2)cc1)[C@@H](C)[C@H](O)[C@@H](C)C/C(C)=C\[C@H](C)[C@@H](O)[C@@H](C)/C=C\[C@@H](O)C[C@@H]1OC(=O)[C@H](C)[C@@H](O)[C@H]1C	56.1%	Active	Active	Active	Active	Active	Active	Active	Active	Active	Active	10 - 15%	15 - 18%	inactive	Active	Active	<10%	<10%	Active	Active	Activity (MDA-MB-468 [22]): Active; Activity (MDA-MB-468 [23]): Active; Activity (MDA-MB-468 [24]): Active
CC(=O)O[C@H]1C(=O)[C@@]2(C)[C@H]([C@H](OC(=O)c3ccccc3)[C@]3(O)C[C@H](OC(=O)[C@H](O)[C@@H](NC(=O)c4ccccc4)c4ccccc4)C(C)=C1C3(C)C)[C@]1(OC(C)=O)CO[C@@H]1C[C@@H]2O [PACLITAXEL]	15.8%	Active	Active	Active	Active	Active	Active	Active	Active	Active		10 - 15%	15 - 18%								
